This is an account of results in ChEMBL document CHEMBL1122572, “Improved synthesis and antitumor evaluation of 5,8-dideazaisofolic acid and closely related analogues” (J Med Chem, 1984).

The subject of one assay is WiDr. As to the kind of experiment: In vitro inhibition of growth of the human gastrointestinal adenocarcinoma cells WIDR. The format is functional, cell-based. In a few lines:
(§1)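 Monodispersed growing cells (0.7-1 × 10^5 in 1 mL medium) were added to wells already holding 0–50 μL of drug solution. Drug was dissolved fresh in 0.1 M NaOH and diluted with pH 7.0 phosphate buffer. Cells were incubated 72–96 h at 37 °C in humidified 8% CO₂, trypsinized and counted on a Coulter counter. IC50 was the concentration giving 50% growth inhibition versus untreated controls.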

Another assay relates to HT-29. Nature of the assay: In vitro inhibition of growth of the human gastrointestinal adenocarcinoma cells HT-29. The format is functional, cell-based. In a few lines: as §1
Assay [1] in a line: In vitro inhibition of growth of the human gastrointestinal adenocarcinoma cells HaTu80. The format is functional. Summed up:
as §1

Another assay deals with SW480. As to the kind of experiment: In vitro inhibition of growth of the human gastrointestinal adenocarcinoma cells SW480. The format is functional, cell-based. In a few lines: as §1

In the case of `Nc1nc(=O)c2cc(NCc3ccc(C(=O)N[C@H](CCC(=O)O)C(=O)O)cc3)ccc2[nH]1`, the half-maximal inhibitory concentration (IC50) (with WiDr; with HT-29; in assay [1] (Homo sapiens); in the assay with SW480) was over 300 µM in each case.

Consider `Nc1nc(O)c2cc(N(C=O)Cc3ccc(C(=O)NC(CCC(=O)O)C(=O)O)cc3)ccc2n1` (centres undefined), for which the IC50 in the assay with WiDr was found to be 195 µM; with HT-29 it was 100 µM; in assay [1] (Homo sapiens) it was 95 µM; in the assay with SW480, 150 µM.

Turning to `CN(Cc1ccc(C(=O)NC(CCC(=O)O)C(=O)O)cc1)c1ccc2nc(N)nc(O)c2c1` (centres undefined), the IC50 was 6.3 µM in the assay with WiDr, 3.2 µM in the assay on HT-29, 4.8 µM in assay [1] (Homo sapiens) and 5 µM with SW480.

As to `Cc1c(N(C)Cc2ccc(C(=O)NC(CCC(=O)O)C(=O)O)cc2)ccc2nc(N)nc(O)c12` (centres undefined), the half-maximal inhibitory concentration (IC50) in the assay with WiDr is 4.8 µM; in the assay on HT-29, 2.7 µM; in assay [1] (Homo sapiens), 3.6 µM; with SW480, 4.8 µM.

For the compound `Nc1nc(N)c2cc(NCc3ccc(C(=O)NC(CCC(=O)O)C(=O)O)cc3)ccc2n1` (centres undefined), the IC50 in the assay with WiDr came out at 0.2 µM; with HT-29, 0.2 µM; in assay [1] (Homo sapiens) it was 0.15 µM; with SW480, 0.2 µM.

For the compound `CN(Cc1cnc2nc(N)nc(N)c2n1)c1ccc(C(=O)N[C@@H](CCC(=O)O)C(=O)O)cc1` [METHOTREXATE], the half-inhibitory concentration (IC50) came to 0.025 µM with WiDr, 0.018 µM in the assay on HT-29, 0.009 µM in assay [1] (Homo sapiens) and 0.015 µM in the assay with SW480.

Take `Cc1c(NCc2ccc(C(=O)NC(CCC(=O)O)C(=O)O)cc2)ccc2nc(N)nc(O)c12` (centres undefined): the IC50 in the assay with WiDr amounted to 4 µM; in the assay on HT-29 it was 1.1 µM; in assay [1] (Homo sapiens) it was 4 µM; in the assay with SW480, 10 µM.

As for `Nc1nc(=O)c2cc(NCc3ccc(C(=O)NC(CCC(=O)O)C(=O)O)cc3)ccc2[nH]1` (stereo in doubt; form 1), the midpoint of inhibition in assay [1], the IC50, lay at 4.5 µM.
